Results as given in ChEMBL document CHEMBL4665815, “Di-bromo-Based Small-Molecule Inhibitors of the PD-1/PD-L1 Immune Checkpoint” (J Med Chem, 2020).
Activity calls are given as the source filed them. The rule behind the calls is not given here.

Key:
[1] = Binding affinity to human PD1 (34-150 residues) extracellular domain C93S mutant expressed in Escherichia coli BL21 (DE3) incubated for 2 hrs by TR-FRET assay
Jurkat [2] = assay: Toxicity in human Jurkat cells assessed as reduction in cell viability at 40 uM incubated for 24 hrs relative to control; type: cell-based
[3] = biological target: Programmed cell death 1 ligand 1 (Mus musculus) (UniProt Q9EP73); assay: Binding affinity to mouse PD1-L1 (19-134 residues) expressed in Escherichia coli BL21 (DE3) incubated for 1 hr by MST analysis
Chain of Programmed cell death 1 ligand 1 (Mus musculus) (Q9EP73 whole entry, the tested form may be a part): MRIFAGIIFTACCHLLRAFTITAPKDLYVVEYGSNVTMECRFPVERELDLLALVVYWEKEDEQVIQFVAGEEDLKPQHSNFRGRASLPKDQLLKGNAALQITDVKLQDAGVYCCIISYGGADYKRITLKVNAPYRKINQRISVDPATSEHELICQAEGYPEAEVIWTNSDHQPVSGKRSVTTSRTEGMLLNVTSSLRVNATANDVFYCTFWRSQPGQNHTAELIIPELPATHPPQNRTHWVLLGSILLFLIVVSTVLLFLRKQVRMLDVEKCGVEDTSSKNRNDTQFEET

[4] = biological target: T1, Programmed cell death protein 1/Programmed cell death 1 ligand 1 (Homo sapiens, UniProt Q15116+Q9NZQ7); assay: (§1) Inhibition of hPD-1/hPD-L1 immune checkpoint using PD-L1 expressing human aAPCs and PD-1 expressing human Jurkat cells assessed as activation of effector Jurkat T cells incubated for 6 hrs by luciferase reporter gene based immune checkpoint blockade cell-based assay
T1 sequence (Q15116 whole entry): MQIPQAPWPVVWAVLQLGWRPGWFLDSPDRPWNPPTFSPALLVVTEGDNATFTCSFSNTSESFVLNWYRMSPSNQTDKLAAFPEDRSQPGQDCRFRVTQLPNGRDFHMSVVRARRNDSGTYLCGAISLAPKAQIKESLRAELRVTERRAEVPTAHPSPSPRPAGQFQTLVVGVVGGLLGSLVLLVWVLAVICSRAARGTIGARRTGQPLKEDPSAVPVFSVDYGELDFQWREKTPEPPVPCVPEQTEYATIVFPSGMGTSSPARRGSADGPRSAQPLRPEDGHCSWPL
T1 sequence (Q9NZQ7 whole entry): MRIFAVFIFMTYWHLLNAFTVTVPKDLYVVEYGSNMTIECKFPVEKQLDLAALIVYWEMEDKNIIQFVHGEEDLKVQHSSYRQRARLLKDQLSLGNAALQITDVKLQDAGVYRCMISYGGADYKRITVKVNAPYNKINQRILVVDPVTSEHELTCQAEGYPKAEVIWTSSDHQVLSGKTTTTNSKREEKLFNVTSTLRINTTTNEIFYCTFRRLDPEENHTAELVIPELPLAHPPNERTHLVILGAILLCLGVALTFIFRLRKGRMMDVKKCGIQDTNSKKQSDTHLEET
How it was run: (§2)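 CHO-K1 aAPCs expressing hPD-L1 and a TCR ligand were seeded at 10 000/well 17 h ahead. Compounds were serially diluted 2.5-fold in DMSO, then 1000-fold into RPMI with 1% FBS (0.1% DMSO final). Jurkat hPD-1 NFAT-RE luciferase effector cells were added at 20 000/well for 6 h. Bio-Glo luminescence was read as fold induction over DMSO controls. EC50 came from Hill fits with the durvalumab maximum as the ceiling. Mean ± SEM, 4–7 experiments.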

[5] = biological target: T1, Programmed cell death protein 1/Programmed cell death 1 ligand 1; assay: Inhibition of hPD-1/hPD-L1 immune checkpoint using PD-L1 expressing human aAPCs and PD-1 expressing human Jurkat cells assessed as activation of effector Jurkat T cells at 0.01 to 100 uM incubated for 6 hrs by luciferase reporter gene based immune checkpoint blockade cell-based assay; settings: dose microM 0.01-100, time 6.0 hrs; how it was run: as §2
[6] = Solubility in water; type: physicochemical; settings: buffer
[7] = Solubility in DMSO; type: physicochemical
[8] = biological target: Programmed cell death protein 1/Programmed cell death 1 ligand 1 (Homo sapiens, UniProt Q9NZQ7); assay: as §1; how it was run: as §2
Chain of Programmed cell death protein 1/Programmed cell death 1 ligand 1 (Homo sapiens, UniProt Q9NZQ7) (Q15116 whole entry, the tested form may be a part): as the sequence (Q15116 whole entry) above
Chain of Programmed cell death protein 1/Programmed cell death 1 ligand 1 (Homo sapiens, UniProt Q9NZQ7) (Q9NZQ7 whole entry, the tested form may be a part): as the sequence (Q9NZQ7 whole entry) above

[9] = biological target: Programmed cell death 1 ligand 1 (Homo sapiens) (UniProt Q9NZQ7); assay: Binding affinity to human PD-L1 (18 to 134 residues) assessed as induction of protein dimerization by 1H NMR method
Chain of Programmed cell death 1 ligand 1 (Homo sapiens) (Q9NZQ7 whole entry, the tested form may be a part): as the sequence (Q9NZQ7 whole entry) above

PBMC = assay: Effect on CD69 expression in human PBMC; type: functional
How it was run: (§3)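 PBMCs from healthy donors were isolated by density-gradient centrifugation. They were added at 400 000 cells/well onto preseeded CHO-K1 hPD-L1 aAPCs and cultured 48 h with compound, DMSO or atezolizumab (5 μg/mL). Cells were detached and stained 20 min at room temperature for CD69, CD4, CD8 and PD-1, then analysed by flow cytometry. Values are mean ± SD of three independent experiments with different donors; Student's t test.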

[10] = biological target: T1, Programmed cell death protein 1/Programmed cell death 1 ligand 1; assay: Inhibition of PD-1/PD-L1 immune checkpoint using PD-L1 expressing human aAPCs and PD-1 expressing human PBMC assessed as increase in PD-1 receptor expression on surface of CD8+ T cells incubated for 48 hrs by flow cytometry; how it was run: as §3
[11] = biological target: T1, Programmed cell death protein 1/Programmed cell death 1 ligand 1; assay: Inhibition of PD-1/PD-L1 immune checkpoint using PD-L1 expressing human aAPCs and PD-1 expressing human PBMC assessed as increase in PD-1 receptor expression on surface of CD4+ T cells incubated for 48 hrs by flow cytometry; how it was run: as §3
Jurkat [12] = assay: Toxicity in human Jurkat cells at >100 uM incubated for 24 hrs; type: cell-based
[13] = biological target: T1, Programmed cell death protein 1/Programmed cell death 1 ligand 1; assay: Inhibition of hPD-1/hPD-L1 immune checkpoint using PD-L1 expressing human aAPCs and PD-1 expressing human Jurkat cells assessed as activation of effector Jurkat T cells at 50 uM incubated for 6 hrs by luciferase reporter gene based immune checkpoint blockade cell-based assay relative to control; how it was run: as §2
[14] = Binding affinity to Fc-tagged human PD-1 assessed as induction of dissociation of PD-1 N66A mutant/His-and Fc-tagged human PD-L1complex pre-incubated for 30 mins with PDL1 and measured after 1 hr by competitive ELISA
Homo sapiens [15] = species: Homo sapiens; assay: Binding affinity to 15N labelled human PD1 N66A mutant assessed as induction of dissociation of PD-1 N66A mutant/PDL1 complex by w-AIDA-NMR 2D assay
How it was run: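 Uniformly 15N-labelled hPD-1 N66A mutant, expressed in bacteria grown at 28 °C in M9 medium with 15NH4Cl as the sole nitrogen source and induced with 1 mM IPTG. Protein was refolded from inclusion bodies and purified by size-exclusion chromatography in 25 mM sodium phosphate pH 6.4, 100 mM NaCl. 1H–15N signals were followed by SOFAST HMQC.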

Homo sapiens [16] = species: Homo sapiens; assay: Binding affinity to 15N labelled human PD1 N66A mutant assessed as induction of dissociation of PD-1 N66A mutant/PDL1 complex by w-AIDA-NMR 1D assay

| Compound | IC50 [1] [µM] | further results |
| --- | --- | --- |
| OCc1cccc(-c2ccc3c(c2)OCCO3)c1F | 55.5 |  |
| CC(=O)NCCNCc1ccc(OCc2cccc(-c3cccc(F)c3)c2Br)c(Br)c1 | 0.107 |  |
| Cc1c(COc2cc(OCc3cccc(C#N)c3)c(CN3C[C@H](O)C[C@@H]3C(=O)O)cc2Cl)cccc1-c1ccc2c(c1)OCCO2 |  | Activity (Jurkat [2]): 50%; Activity [3]: inactive |
| N#Cc1ccc(-c2cccc(CBr)c2Br)cc1 | 66.3 |  |
| O=C(O)[C@@H]1CCCCN1Cc1ccc(OCc2cccc(-c3cccc(F)c3)c2Br)c(Br)c1 | 0.0653 |  |
| O=Cc1ccc(OCc2cccc(-c3ccc4c(c3)OCCO4)c2Br)c(Br)c1 | 35.4 |  |
| O=Cc1ccc(OCc2cccc(-c3ccc4c(c3)OCCO4)c2F)c(Br)c1 | > 100 |  |
| O=S1(=O)CCN(Cc2cccc(OCc3cccc(-c4cccc(F)c4)c3Br)c2)CC1 | 22.3 |  |
| O=S1(=O)CCN(Cc2ccc(OCc3cccc(-c4cccc(F)c4)c3Br)c(Br)c2)CC1 | 4.24 |  |
| O=C(O)[C@@H]1CCCCN1Cc1ccc(OCc2cccc(-c3ccc4c(c3)OCCO4)c2Br)c(Br)c1 | 0.401 | EC50 [8]: > 40 µM; Activity [5]: Active |
| Fc1cccc(-c2cccc(CBr)c2Br)c1 | 100 |  |
| OCc1cccc(-c2ccccc2)c1F | 55.9 | Activity (Homo sapiens [15]): Active; Activity (Homo sapiens [16]): Active |
| BrCc1cccc(-c2ccccc2)c1Br | 50.7 | Activity (Homo sapiens [15]): Active; Activity (Homo sapiens [16]): Active |
| CC(=O)NCCNCc1ccc(OCc2cccc(-c3ccc4c(c3)OCCO4)c2F)c(Br)c1 | 0.0227 |  |
| Cc1c(COc2ccc(CN3CCCC[C@H]3C(=O)O)cc2)cccc1-c1ccccc1 |  | Activity [3]: inactive; Activity [5]: Active |
| BrCc1cccc(-c2ccc3c(c2)OCCO3)c1Br | 64.4 |  |

More lines, main results first:

| IC50 [1] [µM] | Compound | further results |
| --- | --- | --- |
| > 100 | O=Cc1cc(Cl)c(OCc2cccc(-c3ccccc3)c2-c2ccccc2)cc1O |  |
| > 100 | COc1cc(C=O)ccc1OCc1cccc(-c2ccccc2)c1Br |  |
| > 100 | OCc1cccc(-c2ccccc2)c1-c1ccccc1 |  |
| 29.4 | N#Cc1cc(COc2cc(OCc3cccc(-c4ccccc4)c3Br)c(Cl)cc2C=O)ccn1 | EC50 [4]: > 40 µM; Activity [5]: Active |
| 50 | O=Cc1ccc(OCc2cccc(-c3ccccc3)c2Br)c(Br)c1 |  |
| 0.0039 | N#Cc1cc(COc2cc(OCc3cccc(-c4ccccc4)c3Br)c(Cl)cc2CN2C[C@@H](O)C[C@H]2C(=O)O)ccn1 | solubility [6]: Insoluble; solubility [7]: Insoluble; EC50 [8]: 12.2 µM; Activity [5]: Active; Activity [9]: Active |
| > 100 | N#Cc1ccc(-c2cccc(COc3ccc(C=O)cc3Br)c2Br)cc1 |  |
| 0.015 | O=C(O)[C@@H]1CCCCN1Cc1ccc(OCc2cccc(-c3ccccc3)c2Br)cc1 | Activity (PBMC): inactive; Activity [3]: inactive; inhibition [10]: Active; inhibition [11]: Active; Activity (Jurkat [12]): Non-Toxic; EC50 [8]: 6.6 µM; fold change (FC) [13]: 2.1; Activity [5]: Active; Activity [9]: Active; IC50 [14]: 0.00147 µM |
| 0.552 | N#Cc1cccc(COc2cc(OCc3cccc(-c4ccccc4)c3Br)c(Cl)cc2C=O)c1 | EC50 [4]: > 40 µM; Activity [5]: Active |
| 29.4 | O=C(O)[C@@H]1C[C@H](O)CN1Cc1ccc(OCc2cccc(-c3ccccc3)c2-c2ccccc2)c(Br)c1 |  |
| 50 | Cc1cc(C=O)ccc1OCc1cccc(-c2ccccc2)c1Br |  |
| 50 | O=Cc1ccc(OCc2cccc(-c3ccccc3)c2Br)cc1 |  |
| > 100 | OCc1cccc(OCc2cccc(-c3cccc(F)c3)c2Br)c1 |  |
| > 100 | O=Cc1ccc(OCc2cccc(-c3ccccc3)c2-c2ccccc2)c(Br)c1 |  |
| > 100 | O=Cc1cc(Cl)c(OCc2cccc(-c3ccccc3)c2Br)cc1O |  |
| 28.6 | COC(=O)c1ccc(OCc2cccc(-c3ccccc3)c2Br)c(Br)c1 |  |
| 5.11 | CC(=O)NCCNCc1ccc(OCc2cccc(-c3ccc(C#N)cc3)c2Br)c(Br)c1 |  |
| 55 | O=Cc1ccc(OCc2cccc(-c3cccc(F)c3)c2Br)c(Br)c1 |  |
| 23.8 | N#Cc1cc(COc2cc(OCc3cccc(-c4ccccc4)c3-c3ccccc3)c(Cl)cc2C=O)ccn1 | EC50 [4]: > 40 µM; Activity [5]: Active |
